{
  "source": "ChEMBL document CHEMBL3526053",
  "about": "“Species-dependent uptake of glycylsarcosine but not oseltamivir in Pichia pastoris expressing the rat, mouse, and human intestinal peptide transporter PEPT1” (Drug Metab Dispos, 2012)",
  "assay_type_in_all_cases": "ADME",
  "key": {"[1]": {"target": "T1, Solute carrier family 15 member 1 (Homo sapiens, UniProt P46059)", "T1 sequence (P46059 whole entry)": "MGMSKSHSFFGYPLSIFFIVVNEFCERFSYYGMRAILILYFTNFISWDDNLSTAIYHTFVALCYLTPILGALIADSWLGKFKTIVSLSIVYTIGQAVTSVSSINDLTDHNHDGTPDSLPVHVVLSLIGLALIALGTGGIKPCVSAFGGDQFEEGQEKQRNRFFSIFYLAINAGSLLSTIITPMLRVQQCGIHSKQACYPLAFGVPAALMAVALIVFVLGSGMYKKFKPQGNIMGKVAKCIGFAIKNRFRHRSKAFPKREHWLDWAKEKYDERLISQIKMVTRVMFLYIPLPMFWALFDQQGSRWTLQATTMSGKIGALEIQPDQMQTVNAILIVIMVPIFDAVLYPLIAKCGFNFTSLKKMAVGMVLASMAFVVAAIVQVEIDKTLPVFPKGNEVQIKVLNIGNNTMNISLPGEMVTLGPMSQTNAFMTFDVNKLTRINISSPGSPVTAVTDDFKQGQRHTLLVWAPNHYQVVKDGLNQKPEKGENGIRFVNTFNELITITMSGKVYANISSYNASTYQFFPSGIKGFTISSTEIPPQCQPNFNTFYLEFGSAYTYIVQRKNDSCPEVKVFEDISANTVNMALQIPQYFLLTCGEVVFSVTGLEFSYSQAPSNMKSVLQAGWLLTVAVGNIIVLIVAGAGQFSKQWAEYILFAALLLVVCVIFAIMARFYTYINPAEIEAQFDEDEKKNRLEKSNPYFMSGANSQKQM", "test": "Drug uptake in Pichia pastoris GS115 expressing human recombinant PEPT1 at 5 uM after 30s by dual-channel liquid scintillation counting analysis in presence of valacyclovir relative to control", "conditions": "0.5 min", "in_short": "(§1)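 [3H]GlySar 5.0 µM final, 30-s uptake at 24°C in 100 mM potassium phosphate pH 6.5, with or without a potential inhibitor at 10 mM. Cells are methanol-induced transformants. Values are vector-subtracted and expressed as percent of buffer control. Mean ± SE (n=3). ANOVA with Dunnett's test.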"}, "[2]": {"target": "T2, Solute carrier family 15 member 1 (Mus musculus, UniProt Q9JIP7)", "T2 sequence (Q9JIP7 whole entry)": "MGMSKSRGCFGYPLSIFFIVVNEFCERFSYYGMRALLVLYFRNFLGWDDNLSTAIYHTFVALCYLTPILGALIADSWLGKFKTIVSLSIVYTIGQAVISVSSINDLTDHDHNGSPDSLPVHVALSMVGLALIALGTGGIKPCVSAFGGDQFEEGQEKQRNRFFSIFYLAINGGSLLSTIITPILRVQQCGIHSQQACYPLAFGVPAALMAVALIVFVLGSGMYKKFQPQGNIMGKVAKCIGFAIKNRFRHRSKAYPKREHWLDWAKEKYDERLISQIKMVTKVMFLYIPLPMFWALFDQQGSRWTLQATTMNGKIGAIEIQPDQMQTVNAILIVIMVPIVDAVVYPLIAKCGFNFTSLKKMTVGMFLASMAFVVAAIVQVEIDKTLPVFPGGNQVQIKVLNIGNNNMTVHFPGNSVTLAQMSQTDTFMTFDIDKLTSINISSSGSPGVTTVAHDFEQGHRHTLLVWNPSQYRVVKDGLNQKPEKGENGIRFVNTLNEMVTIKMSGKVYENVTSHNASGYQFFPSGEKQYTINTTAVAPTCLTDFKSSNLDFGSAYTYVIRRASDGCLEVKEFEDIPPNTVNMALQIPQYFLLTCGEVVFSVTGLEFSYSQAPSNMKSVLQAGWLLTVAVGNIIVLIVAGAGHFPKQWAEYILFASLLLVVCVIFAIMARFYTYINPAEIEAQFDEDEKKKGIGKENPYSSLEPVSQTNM", "test": "Drug uptake in Pichia pastoris GS115 expressing mouse recombinant PEPT1 at 5 uM after 30s by dual-channel liquid scintillation counting analysis in presence of acyclovir relative to control", "conditions": "0.5 min", "in_short": "as §1"}, "[3]": {"target": "T3, Solute carrier family 15 member 1 (Rattus norvegicus, UniProt P51574)", "T3 sequence (P51574 whole entry)": "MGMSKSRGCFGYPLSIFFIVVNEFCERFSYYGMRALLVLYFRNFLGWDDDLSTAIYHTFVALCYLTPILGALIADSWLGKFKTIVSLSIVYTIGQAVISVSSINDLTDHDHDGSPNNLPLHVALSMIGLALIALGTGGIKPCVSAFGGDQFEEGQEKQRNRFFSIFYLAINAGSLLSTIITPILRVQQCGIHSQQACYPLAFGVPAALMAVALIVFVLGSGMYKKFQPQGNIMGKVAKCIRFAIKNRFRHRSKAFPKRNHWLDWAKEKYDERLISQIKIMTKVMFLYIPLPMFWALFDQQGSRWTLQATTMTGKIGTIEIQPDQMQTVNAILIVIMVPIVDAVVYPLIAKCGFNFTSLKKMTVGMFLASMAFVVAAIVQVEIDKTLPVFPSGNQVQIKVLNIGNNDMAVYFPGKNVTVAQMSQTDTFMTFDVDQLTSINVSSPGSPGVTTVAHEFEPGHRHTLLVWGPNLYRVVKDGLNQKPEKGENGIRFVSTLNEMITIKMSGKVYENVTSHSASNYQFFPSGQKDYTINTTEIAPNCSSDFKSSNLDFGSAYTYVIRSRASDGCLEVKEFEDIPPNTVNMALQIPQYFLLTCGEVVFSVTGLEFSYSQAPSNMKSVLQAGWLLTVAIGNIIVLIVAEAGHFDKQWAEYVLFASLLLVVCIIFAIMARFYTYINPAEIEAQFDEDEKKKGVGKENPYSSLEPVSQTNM", "test": "Drug uptake in Pichia pastoris GS115 expressing rat recombinant PEPT1 at 5 uM after 30s by dual-channel liquid scintillation counting analysis in presence of cephradine relative to control", "conditions": "0.5 min", "in_short": "(§2)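 Rat PEPT1 (pPIC3.5K-rPept1) in GS115 His+Mut+ transformant, methanol-induced 20-24 hr in BMMY at 30°C, washed into 100 mM potassium phosphate pH 6.5. [3H]GlySar final 5.0 µM with inhibitor at 10 mM, 30 sec at 24°C. Counts taken by liquid scintillation after 24 hr standing. Values are vector-subtracted and given as % of buffer control. Mean ± SE, n=3.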"}, "[4]": {"target": "T3, Solute carrier family 15 member 1", "test": "Drug uptake in Pichia pastoris GS115 expressing rat recombinant PEPT1 at 5 uM after 30s by dual-channel liquid scintillation counting analysis in presence of TEA relative to control", "conditions": "0.5 min", "in_short": "as §1"}, "[5]": {"target": "T1, Solute carrier family 15 member 1", "test": "Drug uptake in Pichia pastoris GS115 expressing human recombinant PEPT1 at 5 uM after 30s by dual-channel liquid scintillation counting analysis in presence of cefadroxil relative to control", "conditions": "0.5 min", "in_short": "as §1"}, "[6]": {"target": "T2, Solute carrier family 15 member 1", "test": "Drug uptake in Pichia pastoris GS115 expressing mouse recombinant PEPT1 at 5 uM after 30s by dual-channel liquid scintillation counting analysis in presence of glycine relative to control", "conditions": "in vivo, 0.5 min", "in_short": "as §1"}, "[7]": {"target": "T1, Solute carrier family 15 member 1", "test": "Drug uptake in Pichia pastoris GS115 expressing human recombinant PEPT1 at 5 uM after 30s by dual-channel liquid scintillation counting analysis in presence of TEA relative to control", "conditions": "0.5 min", "in_short": "as §1"}, "[8]": {"target": "T3, Solute carrier family 15 member 1", "test": "Drug uptake in Pichia pastoris GS115 expressing rat recombinant PEPT1 at 5 uM after 30s by dual-channel liquid scintillation counting analysis in presence of cephapirin relative to control", "conditions": "0.5 min", "in_short": "as §2"}},
  "data": [
    {"smiles": "[3H]C(C(=O)O)N(C)C(=O)CN", "note": "(stereo not drawn)", "values": [
      {"measurement": "Drug uptake", "setting": "[1]", "value": 3.5, "unit": "%"},
      {"measurement": "Drug uptake", "setting": "[2]", "value": 99.8, "unit": "%"},
      {"measurement": "Drug uptake", "setting": "[3]", "value": 23.4, "unit": "%"},
      {"measurement": "Drug uptake", "setting": "[4]", "value": 94.8, "unit": "%"},
      {"measurement": "Drug uptake", "setting": "[5]", "value": 6.4, "unit": "%"},
      {"measurement": "Drug uptake", "setting": "[6]", "value": 104, "unit": "%"},
      {"measurement": "Drug uptake", "setting": "[7]", "value": 113, "unit": "%"},
      {"measurement": "Drug uptake", "setting": "[8]", "value": 122, "unit": "%"}
    ]}
  ]
}
